{
  "source": "paper PMC9401544",
  "about": "(Clinical Cancer Research, 2021)",
  "key": {"[1]": {"tested_on": "tenosynovial giant cell tumor (TGCT)", "assay": "Tumor response by RECIST 1.1", "assay_type": "in vivo, human"}, "[2]": {"tested_on": "advanced solid tumors (MEC, GIST, ATC, malignant effusions, miscellaneous tumor types)", "assay_type": "in vivo, human", "summary_of_the_method": "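Adults with advanced, incurable tumours received 1,000 mg/day, split 600 mg morning and 400 mg evening, continued to progression or unacceptable toxicity. Response was assessed locally by imaging at baseline and every 2 months per RECIST version 1.1, with readings not blinded to visit order. Data cutoff was 31 January 2018.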"}, "[3]": {"tested_on": "patients with advanced solid tumors (TGCT and non-TGCT cohorts)", "assay": "Safety: adverse events, laboratory assessments, ECG", "assay_type": "in vivo, human"}, "[4]": {"tested_on": "patients with advanced solid tumors (TGCT and non-TGCT cohorts)", "assay": "Drug exposure: treatment duration, dose reductions, drug holidays", "assay_type": "in vivo, human", "summary_of_the_method": "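Adult patients at 12 US centres took 1,000 mg/day (600 mg morning, 400 mg evening) until progression or unacceptable toxicity. Dose changes, usually in 200 mg/day steps, and temporary holds for toxicity or other reasons were allowed. Exposure was tallied to the 31 January 2018 cutoff. Months were computed as days divided by 30.4167.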"}, "[5]": {"tested_on": "tenosynovial giant cell tumor (TGCT)", "details": "3 of the 4 TGCT patients; cited from earlier work"}, "patients with TGCT": {"tested_on": "patients with TGCT", "details": "cited from earlier work"}, "[6]": {"tested_on": "tenosynovial giant cell tumor (TGCT)", "details": "patients with TGCT, usually; cited from earlier work"}, "[7]": {"details": "13 TGCT subjects that remained on treatment, as of February 2021"}},
  "data": [
    {"smiles": "FC(F)(F)c1ccc(CNc2ccc(Cc3c[nH]c4ncc(Cl)cc34)cn2)cn1", "note": "[pexidartinib]", "values": [
      {"measurement": "median DOR", "setting": "[1]; [7]", "value": "1,529 days"},
      {"measurement": "median PFS", "setting": "[1]; [7]", "value": "1,764 days"},
      {"measurement": "patients with TGCT who achieved a response, RECIST 1.1", "setting": "[1]; CR + PR, of 39 FAS", "value": 24, "unit": "patients"},
      {"measurement": "PR, RECIST 1.1", "setting": "[1]; TGCT", "value": 22, "unit": "patients"},
      {"measurement": "complete response (CR), RECIST 1.1", "setting": "[1]; TGCT", "value": 2, "unit": "patients"},
      {"measurement": "patients who progressed while on therapy, modified tumor response criteria", "setting": "[1]; TGCT", "value": 3, "unit": "patients"},
      {"measurement": "patients with SD that lasted for at least 6 months, RECIST 1.1", "setting": "[1]; TGCT", "value": 8, "unit": "patients"},
      {"measurement": "patients with at least a 50% reduction in sum of longest tumor diameter", "setting": "[1]; TGCT", "value": "Fifteen"},
      {"measurement": "disease control rate (DCR = CR + PR + SD), RECIST 1.1", "setting": "[1]; TGCT FAS (n = 39)", "value": 82, "unit": "%"},
      {"measurement": "disease control rate (DCR = CR + PR + SD), RECIST 1.1", "setting": "[1]; TGCT efficacy-evaluable (n = 37)", "value": 86, "unit": "%"},
      {"measurement": "objective response rate (ORR), RECIST 1.1 per local reading", "setting": "[1]; TGCT efficacy-evaluable population (n = 37)", "value": 65, "unit": "%"},
      {"measurement": "25th percentile for duration of response (DOR)", "setting": "[1]; TGCT, RECIST 1.1", "value": 943, "unit": "days"},
      {"measurement": "ORR, RECIST 1.1", "setting": "[1]; both the FAS and efficacy-evaluable TGCT populations", "value": "over 60%"},
      {"measurement": "patients with prolonged (>6 months) SD", "setting": "[2]; non-TGCT", "value": 6, "unit": "patients"},
      {"measurement": "median progression-free survival (PFS)", "setting": "[2]; non-TGCT patients", "value": 56, "unit": "days"},
      {"measurement": "patients with partial response (PR)", "setting": "[2]; non-TGCT population (n = 52)", "value": 1, "unit": "patients"},
      {"measurement": "patients with stable disease (SD) as best response", "setting": "[2]; non-TGCT population (n = 52)", "value": "Fifteen"},
      {"measurement": "cases meeting Hy's law criteria", "setting": "[3]; all 91 patients", "value": "no cases that met criteria for Hy's law"},
      {"measurement": "decreases in platelets, hemoglobin, white blood cells (neutrophils, lymphocytes): grade", "setting": "[3]; all patients", "value": "generally grade 2 or less"},
      {"measurement": "electrocardiogram abnormalities", "setting": "[3]; all patients", "value": "No patient had clinically significant electrocardiogram abnormalities"},
      {"measurement": "AST increase, treatment-related AE of grade ≥ 3", "setting": "[3]; non-TGCT patients", "value": 4, "unit": "%"},
      {"measurement": "fatigue, treatment-related AE of grade ≥ 3", "setting": "[3]; non-TGCT patients", "value": 6, "unit": "%"},
      {"measurement": "hypophosphatemia, treatment-related AE of grade ≥ 3", "setting": "[3]; non-TGCT patients", "value": 4, "unit": "%"},
      {"measurement": "patients with grade 3 elevations in aminotransferase levels", "setting": "[3]; of the 91 patients", "value": 6, "unit": "patients"},
      {"measurement": "alanine aminotransferase increase, grade ≥ 3 treatment-related AE", "setting": "[3]; patients with TGCT", "value": 10, "unit": "%"},
      {"measurement": "aspartate aminotransferase (AST) increase, grade ≥ 3 treatment-related AE", "setting": "[3]; patients with TGCT", "value": 8, "unit": "%"},
      {"measurement": "hypophosphatemia, grade ≥ 3 treatment-related AE", "setting": "[3]; patients with TGCT", "value": 10, "unit": "%"},
      {"measurement": "nausea, treatment-related AE", "setting": "[3]; patients with TGCT", "value": 56, "unit": "%"},
      {"measurement": "periorbital edema, treatment-related AE", "setting": "[3]; patients with TGCT", "value": 39, "unit": "%"},
      {"measurement": "pruritus, treatment-related AE", "setting": "[3]; patients with TGCT", "value": 31, "unit": "%"},
      {"measurement": "patients who had a drug holiday", "setting": "[4]; of the 39 patients with TGCT", "value": "27 (69%) n (%)"},
      {"measurement": "patients who required dose reduction", "setting": "[4]; of the 39 patients with TGCT", "value": "24 (62%) n (%)"},
      {"measurement": "patients who experienced a drug holiday", "setting": "[4]; of the 91 patients", "value": "40 (44%) n (%)"},
      {"measurement": "patients who required dose reduction", "setting": "[4]; of the 91 patients", "value": "30 (33%) n (%)"},
      {"measurement": "RECIST response in patients who had previously received other TKI treatment", "setting": "[5]", "value": 75, "unit": "%"},
      {"measurement": "time of presentation of serious liver toxicity", "setting": "patients with TGCT; all cases, weeks of treatment", "value": "≤ 8", "unit": "weeks"},
      {"measurement": "isolated aminotransferase elevations, share of hepatic adverse reactions", "setting": "patients with TGCT; long-term treatment", "value": "> 90", "unit": "%"},
      {"measurement": "time to radiologic response", "setting": "[6]", "value": "≤ 4", "unit": "months"}
    ]}
  ]
}
